What was measured:
[1] = Reversal of multidrug resistance in human 2780AD cells assessed as [3H]vincristine accumulation at 0.1 ug/mL after 2 hrs relative to control; format: functional, A2780 ADR
Summary of the method: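 Multidrug-resistant human ovarian cancer 2780AD cells were exposed to taxoids at 0.1, 1 or 10 µg/mL. Radiolabelled vincristine accumulated in the cells was measured as dpm/well, using means of triplicate determinations. Results are expressed as % of vincristine accumulated relative to the control experiment. They were also scored on a seven-level index according to the range of relative accumulation.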

[2] = Reversal of multidrug resistance in human 2780AD cells assessed as [3H]vincristine accumulation at 1 ug/mL after 2 hrs relative to verapamil; format: functional, A2780 ADR
[3] = Reversal of multidrug resistance in human 2780AD cells assessed as [3H]vincristine accumulation at 10 ug/mL after 2 hrs relative to verapamil; format: functional, A2780 ADR
[4] = Growth inhibition of human HBC4 cells after 48 hrs by SRB assay; format: functional; settings: HBC4, 48 h
MDA-MB-231 = test: Growth inhibition of human MDA-MB-231 cells after 48 hrs by SRB assay; format: functional; settings: MDA-MB-231, 48 h
SF-268 = test: Growth inhibition of human SF268 cells after 48 hrs by SRB assay; format: functional; settings: SF-268, 48 h
SF-295 = test: Growth inhibition of human SF295 cells after 48 hrs by SRB assay; format: functional; settings: SF-295, 48 h
SF-539 = test: Growth inhibition of human SF539 cells after 48 hrs by SRB assay; format: functional; settings: SF-539, 48 h
SNB-75 = test: Growth inhibition of human SNB75 cells after 48 hrs by SRB assay; format: functional; settings: SNB-75, 48 h
HT-29 = test: Growth inhibition of human HT-29 cells after 48 hrs by SRB assay; format: functional; settings: HT-29, 48 h
HCT-15 = test: Growth inhibition of human HCT15 cells after 48 hrs by SRB assay; format: functional; settings: HCT-15, 48 h
HCT-116 = test: Growth inhibition of human HCT116 cells after 48 hrs by SRB assay; format: functional; settings: HCT-116, 48 h
A549 = test: Growth inhibition of human A549 cells after 48 hrs by SRB assay; format: functional; settings: A549, 48 h
DMS-273 = test: Growth inhibition of human DMS273 cells after 48 hrs by SRB assay; format: functional; settings: DMS-273, 48 h
OVCAR-5 = test: Growth inhibition of human OVCAR5 cells after 48 hrs by SRB assay; format: functional; settings: OVCAR-5, 48 h
[5] = Growth inhibition of human RXF631L cells after 48 hrs by SRB assay; format: functional; settings: RXF 631, 48 h
St-4 = test: Growth inhibition of human St-4 cells after 48 hrs by SRB assay; format: functional; settings: St-4, 48 h
[6] = Growth inhibition of human MKN1 cells after 48 hrs by SRB assay; format: functional; settings: MKN-1, 48 h
MKN-7 = test: Growth inhibition of human MKN7 cells after 48 hrs by SRB assay; format: functional; settings: MKN-7, 48 h
MKN-45 = test: Growth inhibition of human MKN45 cells after 48 hrs by SRB assay; format: functional; settings: MKN-45, 48 h
DU-145 = test: Growth inhibition of human DU145 cells after 48 hrs by SRB assay; format: functional; settings: DU-145, 48 h
PC-3 = test: Growth inhibition of human PC3 cells after 48 hrs by SRB assay; format: functional; settings: PC-3, 48 h
[7] = read-out: LC50 (the source's name)
[8] = read-out: pLC50 (the source's name) (converted)

C=C1[C@@H](OC(C)=O)CC[C@]2(C)[C@@H]1C[C@@H]1C[C@H](OC(C)=O)C(C)=C([C@@H](O)[C@@H]2OC(=O)/C=C/c2ccccc2)C1(C)C
Activity [1]: 162%
Activity [2]: 191%
Activity [3]: 122%
CC50 [4, 7]: 100 µM
TGI ([4]; read-out: TGI): 100 µM
GI50 ([4]; read-out: pGI50 (converted)): > 100 µM
CC50 [4, 8]: 100 µM
TGI ([4]; read-out: pTGI (converted)): 100 µM
GI50 (MDA-MB-231; read-out: GI50): 16 µM
TGI (MDA-MB-231; read-out: TGI): 100 µM
GI50 (MDA-MB-231; read-out: pGI50 (converted)): 16.2 µM
TGI (MDA-MB-231; read-out: pTGI (converted)): 100 µM
GI50 (SF-268; read-out: GI50): 43 µM
CC50 (SF-268; [7]): 100 µM
TGI (SF-268; read-out: TGI): 100 µM
GI50 (SF-268; read-out: pGI50 (converted)): 10.7 µM
CC50 (SF-268; [8]): 100 µM
TGI (SF-268; read-out: pTGI (converted)): 100 µM
GI50 (SF-295; read-out: GI50): 10 µM
TGI (SF-295; read-out: TGI): 100 µM
GI50 (SF-295; read-out: pGI50 (converted)): 10.5 µM
TGI (SF-295; read-out: pTGI (converted)): 100 µM
GI50 (SF-539; read-out: GI50): > 100 µM
CC50 (SF-539; [7]): 100 µM
TGI (SF-539; read-out: TGI): 100 µM
GI50 (SF-539; read-out: pGI50 (converted)): > 100 µM
CC50 (SF-539; [8]): 100 µM
TGI (SF-539; read-out: pTGI (converted)): 100 µM
GI50 (SNB-75; read-out: GI50): 7.3 µM
CC50 (SNB-75; [7]): 100 µM
TGI (SNB-75; read-out: TGI): 68 µM
GI50 (SNB-75; read-out: pGI50 (converted)): 7.24 µM
CC50 (SNB-75; [8]): 100 µM
TGI (SNB-75; read-out: pTGI (converted)): 67.6 µM
GI50 (HT-29; read-out: GI50): 43 µM
CC50 (HT-29; [7]): > 100 µM
TGI (HT-29; read-out: TGI): 100 µM
GI50 (HT-29; read-out: pGI50 (converted)): 41.7 µM
CC50 (HT-29; read-out: pLC50 (converted)): > 100 µM
TGI (HT-29; read-out: pTGI (converted)): 100 µM
GI50 (HCT-15; read-out: GI50): 29 µM
CC50 (HCT-15; [7]): > 100 µM
TGI (HCT-15; read-out: TGI): 100 µM
GI50 (HCT-15; read-out: pGI50 (converted)): 28.8 µM
CC50 (HCT-15; read-out: pLC50 (converted)): > 100 µM
TGI (HCT-15; read-out: pTGI (converted)): 100 µM
GI50 (HCT-116; read-out: GI50): 5.6 µM
CC50 (HCT-116; [7]): 100 µM
TGI (HCT-116; read-out: TGI): 100 µM
GI50 (HCT-116; read-out: pGI50 (converted)): 5.62 µM
CC50 (HCT-116; [8]): 100 µM
TGI (HCT-116; read-out: pTGI (converted)): 100 µM
GI50 (A549; read-out: GI50): 9.6 µM
CC50 (A549; [7]): 100 µM
TGI (A549; read-out: TGI): 100 µM
GI50 (A549; read-out: pGI50 (converted)): 9.55 µM
CC50 (A549; [8]): 100 µM
TGI (A549; read-out: pTGI (converted)): 100 µM
GI50 (DMS-273; read-out: GI50): 4.2 µM
CC50 (DMS-273; [7]): 100 µM
TGI (DMS-273; read-out: TGI): 100 µM
GI50 (DMS-273; read-out: pGI50 (converted)): 4.17 µM
CC50 (DMS-273; [8]): 100 µM
TGI (DMS-273; read-out: pTGI (converted)): 100 µM
GI50 (OVCAR-5; read-out: GI50): 32 µM
TGI (OVCAR-5; read-out: TGI): 100 µM
GI50 (OVCAR-5; read-out: pGI50 (converted)): 32.4 µM
TGI (OVCAR-5; read-out: pTGI (converted)): 100 µM
GI50 ([5]; read-out: GI50): > 100 µM
CC50 [5, 7]: 100 µM
TGI ([5]; read-out: TGI): 100 µM
GI50 ([5]; read-out: pGI50 (converted)): > 100 µM
CC50 [5, 8]: 100 µM
TGI ([5]; read-out: pTGI (converted)): 100 µM
GI50 (St-4; read-out: GI50): 24 µM
CC50 (St-4; [7]): 100 µM
TGI (St-4; read-out: TGI): 100 µM
GI50 (St-4; read-out: pGI50 (converted)): 24 µM
CC50 (St-4; [8]): 100 µM
TGI (St-4; read-out: pTGI (converted)): 100 µM
GI50 ([6]; read-out: GI50): 93 µM
TGI ([6]; read-out: TGI): 100 µM
GI50 ([6]; read-out: pGI50 (converted)): 93.3 µM
TGI ([6]; read-out: pTGI (converted)): 100 µM
GI50 (MKN-7; read-out: GI50): 5.1 µM
CC50 (MKN-7; [7]): 100 µM
TGI (MKN-7; read-out: TGI): 100 µM
GI50 (MKN-7; read-out: pGI50 (converted)): 5.13 µM
CC50 (MKN-7; [8]): 100 µM
TGI (MKN-7; read-out: pTGI (converted)): 100 µM
CC50 (MKN-45; [7]): 100 µM
TGI (MKN-45; read-out: TGI): 100 µM
GI50 (MKN-45; read-out: pGI50 (converted)): > 100 µM
CC50 (MKN-45; [8]): 100 µM
TGI (MKN-45; read-out: pTGI (converted)): 100 µM
GI50 (DU-145; read-out: GI50): > 100 µM
CC50 (DU-145; [7]): 100 µM
TGI (DU-145; read-out: TGI): 100 µM
GI50 (DU-145; read-out: pGI50 (converted)): > 100 µM
CC50 (DU-145; [8]): 100 µM
TGI (DU-145; read-out: pTGI (converted)): 100 µM
GI50 (PC-3; read-out: GI50): 5.2 µM
TGI (PC-3; read-out: TGI): 100 µM
GI50 (PC-3; read-out: pGI50 (converted)): 5.25 µM
TGI (PC-3; read-out: pTGI (converted)): 100 µM

Source: ChEMBL document CHEMBL1146459, “Production of biologically active taxoids by a callus culture of Taxus cuspidata” (2004)
